An excerpt weighted towards active compounds, which were near 5.8% of everything screened.
KDM4C inh – inhibitors of GASC-1 (KDM4C) histone demethylase, primary screen, biochemical, single concentration HTS | Lysine-specific demethylase 4C (Homo sapiens), Q9H3R0 | GST-KDM4C 2-372, H3K9me3 peptide, LANCE TR-FRET | inhibition, % at 12.5 µM | 96,000 tested, 0.15% active | AID 720574, 2013;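 active means mean replicate inhibition above about 25%, with at least 55% of replicates also reaching it, limit read from the data, passing the limit was not always enough; inconclusive means only one of those two conditions met; inactive means neither condition met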
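Compound: one test concentration per compound; Material: GST-GASC-1 enzyme fragment 2-372; Amount: GASC-1 enzyme at 10 nM final in reaction; Also added: H3K9me3 peptide substrate, Fe(II), 2-oxoglutarate; Technique: LANCE TR-FRET; Times: 30 min demethylation and 1 h detection at room temperature.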
Pf Dd2 growth – P. falciparum Dd2 growth inhibitors, primary screen, SYBR Green fluorescence, single dose replicates | 72 h; hits give low values | activity change, % at 10 µM | 94,000 tested, 2.3% active | AID 1159554, 2015; in the data active means activity change below about -80%; inconclusive means no clear call, values can overlap the other calls
T cruzi growth-1 – T. cruzi intracellular proliferation inhibitors, primary screen, cell-based, beta-gal Tulahuen parasites, NIH3T3 host, luminescence. AID 624255, 2012. inhibition, % at 8.34 µM. 77,000 tested, 5.9% active. T. cruzi beta-gal in NIH3T3, GalScreen luminescence, 90 h;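 active means mean inhibition above about 93%, with at least 55% of replicates each passing it, limit read from the data, passing the limit was not always enough; inconclusive means only one of those two conditions holds; inactive means neither condition holds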
IDH1 mut inh – inhibitors of IDH1 R132H reductase, primary screen, biochemical, plate reader, single point. Isocitrate dehydrogenase [NADP] cytoplasmic (Homo sapiens), O75874. diaphorase/resazurin fluorescence, 60 min. inhibition, % at 10 µM. 70,000 tested, 0.18% active. AID 624101, 2012; in the data active means inhibition above about 34%; inconclusive means no clear call, values can overlap the other calls; inactive means below about 11%;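 further: 0% = DMSO and 100% = no enzyme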
Target sequence (O75874 whole entry R132H): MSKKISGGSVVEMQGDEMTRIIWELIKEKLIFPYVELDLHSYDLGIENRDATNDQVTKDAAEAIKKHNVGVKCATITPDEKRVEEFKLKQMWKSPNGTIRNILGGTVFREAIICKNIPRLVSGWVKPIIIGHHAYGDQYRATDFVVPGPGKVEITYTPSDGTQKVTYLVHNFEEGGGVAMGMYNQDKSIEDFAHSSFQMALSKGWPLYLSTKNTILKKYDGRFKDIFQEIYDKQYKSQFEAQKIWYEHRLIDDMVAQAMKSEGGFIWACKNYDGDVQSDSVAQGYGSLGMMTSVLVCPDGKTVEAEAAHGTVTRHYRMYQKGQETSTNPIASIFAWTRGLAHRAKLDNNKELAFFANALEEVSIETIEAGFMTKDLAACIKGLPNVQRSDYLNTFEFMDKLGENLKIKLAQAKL
T cruzi growth-2 – T. cruzi intracellular proliferation inhibitors, confirmation, cell-based, NIH3T3 host, beta-gal parasite, luminescence, cherry-pick. inhibition, % at 8.35 µM. shares compounds with T cruzi growth-1. AID 651739, 2012. 5,600 tested, 72% active. T. cruzi beta-gal in NIH3T3, GalScreen luminescence, 90 h;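 active means mean replicate inhibition above about 95% and at least 55% of replicates individually reaching it, limit read from the data; inconclusive means only one of the two criteria is met; inactive means neither criterion is met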
T cruzi growth-3 – inhibitors of intracellular T. cruzi replication, confirmation, NIH3T3 host cells, beta-gal parasites, cherry-pick, set 2. 5,600 tested, 21% active. inhibition, % at 2.09 µM. shares compounds with T cruzi growth-1. T. cruzi beta-gal in NIH3T3, GalScreen luminescence, 90 h;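 active means mean inhibition above about 95%, with at least 55% of replicates also reaching it, limit read from the data; inconclusive means meets just one of the two conditions; inactive means meets neither condition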;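 further: plate controls were neutral control median for no effect and positive control median for full effect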
NIH3T3 tox – cytotoxicity in mouse NIH/3T3 fibroblasts, confirmation, cytotoxicity control for T. cruzi proliferation inhibitor project, cell-based, cherry-pick, single point; 5,600 tested, 14% active; shares compounds with T cruzi growth-1; cytotoxicity (signal decrease), % at 8.35 µM; AID 651742, 2012; NIH/3T3 viability, CellTiter-Glo ATP luminescence, 90 h;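 active means mean signal decrease across replicates above about 35% based on untreated-well scatter, with enough replicates individually passing, limit read from the data; inconclusive means no rule stated though some were filed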;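 further: 0% = median of neutral control wells and 100% = median of positive control wells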
3T3 cytotox 2 – NIH/3T3 fibroblast cytotoxicity, confirmation, cytotoxicity control, cell-based, cherry-pick, single point, set 2 | shares compounds with T cruzi growth-1 | NIH/3T3 viability, CellTiter-Glo ATP luminescence, 90 h | inhibition, % at 24.9 µM | 5,600 tested, 56% active | AID 651744, 2012;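 active means mean loss of cell viability signal at or above a set limit, and enough replicates individually reaching it; inconclusive means meets only the mean limit or only the replicate share; inactive means meets neither condition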;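 further: 0% = median of neutral control wells and 100% = median of positive control wells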
Starred values were filed as active, the others as inactive; ? = inconclusive; . = not tested or not shown; + = active, no number.

SMILES	KDM4C inh	Pf Dd2 growth	T cruzi growth-1	IDH1 mut inh	T cruzi growth-2	T cruzi growth-3	NIH3T3 tox	3T3 cytotox 2
O=C(NCCN1CCCC1)[C@H]1N[C@H]2c3ccc(-c4ccccc4)c(=O)n3C[C@H]2[C@@H]1CO	-1	-3	-30	.	.	.	.	.
COCC#Cc1cnc2c(c1)C(=O)N([C@H](C)CO)C[C@@H](C)[C@@H](CN(C)C(=O)C1CCC1)O2	0	18	30	.	.	.	.	.
COc1cccc(S(=O)(=O)N(C)C[C@H]2Oc3cc(C4=CCCC4)ccc3S(=O)(=O)N([C@@H](C)CO)C[C@H]2C)c1	-2	-4	74	0	.	.	.	.
CN1[C@H](C(=O)NCc2ccccc2F)[C@@H](CO)[C@@H]2Cn3c(ccc(C4=CCCC4)c3=O)[C@@H]21	2	.	58	.	.	.	.	.
CC(=O)N1CCCCN2[C@@H](CO)[C@H](c3ccc(-c4ccc(C)cc4)cc3)[C@@H]2C1	-1	-9	120*	.	65	30	?	76*
C[C@H]1CN([C@@H](C)CO)S(=O)(=O)c2ccc(C#Cc3ccccn3)cc2O[C@H]1CN(C)Cc1cccc(F)c1	2	-74	125*	-4	108*	83	-10	-13
C[C@H](CO)N1C[C@H](C)[C@H](CN(C)Cc2ccc(Cl)c(Cl)c2)Oc2ccc(NC(=O)Nc3ccccc3)cc2C1=O	14	32	79	0	.	.	.	.
O=C(C[C@@H]1C=C[C@H](NC(=O)c2ccc3c(c2)OCO3)[C@@H](CO)O1)NCc1ccc(Oc2ccccc2)cc1	4	-24	-40	0	.	.	.	.
O=C(C[C@@H]1C[C@H]2c3cc(NC(=O)Nc4ccccc4)ccc3O[C@H]2[C@H](CO)O1)NCc1cccc(F)c1	0	-4	104*	-1	-26	-17	15	14
CN1c2ccc(C#Cc3cccnc3)cc2[C@H]2[C@H](CCN2S(=O)(=O)c2ccc(F)cc2)[C@@H]1CO	0	-64	103*	.	98*	89	15	31*
CC(C)C#Cc1ccc2c(c1)O[C@@H](CN(C)CC1CCOCC1)[C@H](C)CN([C@@H](C)CO)S2(=O)=O	1	-52	86	0	.	.	.	.
CCCC#Cc1ccc2c(c1)O[C@@H](CN(C)C(=O)c1ccncc1)[C@H](C)CN([C@H](C)CO)S2(=O)=O	-1	-23	82	0	.	.	.	.
COc1ccc(-c2ccc3c(c2)O[C@@H](CN(C)C(=O)c2ccccc2F)[C@@H](C)CN([C@H](C)CO)S3(=O)=O)cc1	-4	-73	86	-2	.	.	.	.
CCCC#Cc1ccc2c(c1)O[C@@H](CN(C)C(=O)NCCC)[C@@H](C)CN([C@H](C)CO)S2(=O)=O	0	-40	40	-1	.	.	.	.
CC(C)CC#Cc1ccc2c(c1)O[C@@H](CN(C)C(=O)c1ccccc1)[C@@H](C)CN([C@@H](C)CO)S2(=O)=O	-6	-70	120*	0	102*	88	27	103*
C[C@@H]1CN([C@H](C)CO)C(=O)c2cccc(NC(=O)c3nc4ccccc4s3)c2O[C@H]1CN(C)Cc1ccc(C(F)(F)F)cc1	-1	-77	96	.	.	.	.	.
O=C(NC1CCC1)[C@@H]1[C@@H](CO)[C@@H]2Cn3c(ccc(-c4cccc(F)c4)c3=O)[C@H]1N2Cc1cocn1	0	.	100*	.	61	17	21	12
C[C@@H]1CN([C@H](C)CO)S(=O)(=O)c2ccc(-c3ccncc3)cc2O[C@@H]1CN(C)Cc1ccccc1	2	-31	88	1	.	.	.	.
CNC(=O)C[C@@H]1CC[C@H]2[C@@H](COc3ccc(NC(=O)c4ccc5c(c4)OCO5)cc3C(=O)N2C)O1	-2	-31	111*	.	-3	-15	-3	-1
C[C@H](CO)N1C[C@H](C)[C@H](CN(C)Cc2cccc(F)c2)OCc2ccccc2-c2ccccc2C1=O	0	-30	69	-2	.	.	.	.
CN1CCN(C(=O)C[C@@H]2CC[C@@H]3[C@H](COc4ccc(NC(=O)C5CC5)cc4C(=O)N3C)O2)CC1	-3	4	22	.	.	.	.	.
COC(=O)[C@H]1[C@H](CO)[C@H]2Cn3c(ccc(-c4ccccc4OC)c3=O)[C@H]2N1CC1CCCC1	5	.	+	.	44	-12	-7	28*
C[C@H](CO)N1C[C@H](C)[C@@H](CN(C)Cc2ccccc2)Oc2cc(C3=CCCC3)ccc2S1(=O)=O	-1	-46	93	-4	.	.	.	.
C[C@@H]1CCCCO[C@H](CN(C)CC2CCCCC2)[C@H](C)CN([C@H](C)CO)C(=O)c2cc(NC(=O)Nc3ccc(C(F)(F)F)cc3)ccc2O1	.	-78	?	-2	2	-1	-4	-2
COCC(=O)N1[C@H](C#N)[C@@H](c2ccc(C#Cc3ccccc3F)cc2)[C@H]1CO	0	-11	101*	1	98*	34	-1	2
C[C@H](CO)N1C[C@H](C)[C@H](CN(C)Cc2ccc(C(=O)Nc3ccccc3N)cc2)Oc2ccc(NS(=O)(=O)c3cccs3)cc2C1=O	-1	-85*	115*	.	104*	90	14	49*
C[C@H]1CCCCO[C@H](CN(C)C(=O)C2CCCCC2)[C@@H](C)CN([C@@H](C)CO)C(=O)c2cc(NC(=O)Nc3cccc4ccccc34)ccc2O1	-3	-75	?	.	98*	104*	9	29
CN(C)C(=O)c1ccc(-c2ccc3c(c2)[C@@H]2[C@@H](CCN2C(=O)c2ccc4c(c2)OCO4)[C@@H](CO)N3)cc1	0	-9	100*	.	109*	61	2	1

From PubChem BioAssay
